Screening data from PubChem BioAssay.
CSN deneddyl inh: inhibitors of human CSN-mediated cullin deneddylation | Purified CSN, SCF-Nedd8-OG deneddylation, fluorescence polarization | AID 651999 | 360,000 compounds, 0.38% hits | inhibition, % at 12.5 µM;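 active = pattern-corrected inhibition above about 35%, with an unprinted fluorescence ratio check between 0.5 and 1.5, limit read from the data, passing the limit was not always enough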;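 also: 0% = enzyme with substrate and 100% = substrate without enzyme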
Target sequence (Q92905 whole entry, looked up, one chain of several): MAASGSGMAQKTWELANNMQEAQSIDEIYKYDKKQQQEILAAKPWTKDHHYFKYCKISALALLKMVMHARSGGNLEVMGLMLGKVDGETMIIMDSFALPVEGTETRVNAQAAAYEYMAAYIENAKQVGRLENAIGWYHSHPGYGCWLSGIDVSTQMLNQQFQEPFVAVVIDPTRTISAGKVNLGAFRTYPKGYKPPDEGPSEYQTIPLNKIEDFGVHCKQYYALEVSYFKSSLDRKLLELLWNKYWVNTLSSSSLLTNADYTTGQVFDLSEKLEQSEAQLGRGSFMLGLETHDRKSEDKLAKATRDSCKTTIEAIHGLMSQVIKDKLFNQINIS
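Test system: Human Csn5 produced in HEK293T cells | Compound: 12.5 µM single point | Times: 90 min, room temperature | Signal: Fluorescence polarization readout | Read-out basis: % inhibition of substrate cleavage by Csn5 | Controls: no-enzyme wells high, enzyme-with-substrate wells low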
DNMT1 inh: DNMT1 (human) enzyme inhibition; P26358; DNMT1 molecular beacon, Hinp1I cleavage, fluorescence; inhibition (reported as % activation of signal), % at 10 µM; 360,000 compounds, 0.83% hits; AID 588458; in the data active = inhibition above about 50%
LMPTP block: LMPTP (human) inhibition | 360,000 compounds, 0.22% hits | inhibition, % at 20 µM | recombinant LMPTP-A, OMFP fluorogenic substrate, fluorescence intensity | AID 651560;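 active = compounds that cut the enzyme signal by at least half of the control window in the single-dose screen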;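 also: plate controls were DMSO wells with enzyme plus substrate for no effect and substrate without enzyme for full effect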
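material = LMPTP-A | quantity = 0.625 nM enzyme | reagent = OMFP substrate, 400 µM final | buffer or medium = Bis-Tris pH 6.0, DTT, detergent | detection = endpoint fluorescence intensity from OMFP dephosphorylation | dosing = single 20 µM dose | read-out basis = % inhibition relative to no-enzyme and uninhibited control wells | control set = no-enzyme and uninhibited controls | timing = 50 min at room temperature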
SUMO1 PPI mod: SUMO1-SIM interaction modulation. P63165. inhibition, % at 20 µM. SUMO1 binding to a labelled peptide, TR-FRET, 1 h. 360,000 compounds, 0.33% hits; in the data active = inhibition above about 37%
Target sequence (P63165 whole entry, looked up): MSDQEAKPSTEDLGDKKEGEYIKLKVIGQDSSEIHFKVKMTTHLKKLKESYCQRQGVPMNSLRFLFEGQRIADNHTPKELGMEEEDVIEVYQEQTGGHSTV
STEP block: blocks human striatal-enriched tyrosine phosphatase; P54829; recombinant STEP, OMFP fluorogenic substrate, fluorescence; inhibition, % at 20 µM; 360,000 compounds, 0.25% hits; AID 588621;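 active = inhibition at 20 µM, scaled per plate between control wells, above about 37%, limit read from the data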;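 also: 0% = DMSO with enzyme and substrate and 100% = substrate only without enzyme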
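Material: STEP (striatal-enriched tyrosine phosphatase) enzyme, cell-free; Compound dosing: 20 µM single dose in 1% DMSO; Technique: fluorescence read at 480 nm ex / 540 nm em; Times: reaction 20 min, ambient temperature; Medium: 50 mM Bis-Tris pH 6.0 with 2.5 mM DTT and 0.005% Tween 20; Also added: OMFP at 25 µM.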
Scp1 inh: inhibitors of human Scp-1 phosphatase. Q9GZU7. Recombinant Scp1, phosphopeptide, malachite green phosphate absorbance. inhibition, % at 20 µM. 340,000 compounds, 0.88% hits. AID 493091;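 active = inhibition above about 50% at 20 µM, limit read from the data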;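 also: plate controls were DMSO wells with enzyme for no effect and wells lacking enzyme for full effect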
Target sequence (Q9GZU7 76-261 limits assumed): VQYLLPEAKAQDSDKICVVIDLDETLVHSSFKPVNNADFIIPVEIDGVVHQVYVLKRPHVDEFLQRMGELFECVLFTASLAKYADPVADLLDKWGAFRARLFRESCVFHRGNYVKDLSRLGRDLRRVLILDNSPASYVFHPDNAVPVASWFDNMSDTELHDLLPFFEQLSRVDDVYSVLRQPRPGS
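Test system: SCP-1 phosphatase catalytic domain, residues 76-261; measured by: colorimetric phosphate reagent with accelerator and stabiliser, absorbance at 630 nm; timing: enzyme reaction 45 min at room temperature, colour 5 min, stabilisation 30 min; also added: Phosphorylated 17-residue peptide substrate; compound dosing: one concentration, 20 µM, with 1.0% DMSO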
Scp-1 conf: Scp-1 (human) inhibition, single-dose confirmed; 2,500 compounds, 61% hits; shares compounds with Scp1 inh; recombinant SCP-1 catalytic domain, phosphate release, malachite green absorbance; inhibition, % at 20 µM;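 also: plate controls were DMSO with enzyme for no effect and buffer wells lacking enzyme for full effect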
MG interference: interferes with malachite green readout, flagging false Scp-1 hits; shares compounds with Scp1 inh; Colorimetric interference counterscreen, malachite green absorbance 630 nm; apparent inhibition (interference), % at 20 µM; 2,500 tested, under 10 active;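 also: compounds added after enzyme reaction finished so only phosphate colour detection is probed; plate controls were DMSO wells with completed Scp-1 reaction for no effect and substrate wells lacking enzyme for full effect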
Scp1 DSF: validation of human Scp-1 inhibitors by thermal shift binding; shares compounds with Scp1 inh; Recombinant SCP1, Sypro Orange thermal shift Tm; thermal shift relative to vanadate control, % at 40 µM; AID 540329; 1,500 compounds, 25% hits;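 active = substances whose mean melting-temperature shift, as a percentage of the reference inhibitor's shift, reaches about 5.3%, limit read from the data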;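 also: 0% = Tm of DMSO wells and 100% = Tm with sodium orthovanadate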
Numbers without * were called inactive. A selection: hits, their analogues and other compounds. The true share with any hit is near 1.9%.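 The calls were made as follows, unless noted: active = inhibition of at least 30% at 20 µM; inactive = the rest.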

What do the screens show for `COc1nc(-c2ccccc2)ccc1-c1noc(-c2ccco2)n1`?
CSN deneddyl inh: 2.0; DNMT1 inh: -8.8; LMPTP block: 2.4; SUMO1 PPI mod: 4.6; STEP block: 1.8; Scp1 inh: 98.7*; Scp-1 conf: -5.6; MG interference: -16.7

What do the screens show for `CCOC(=O)c1c(-c2ccc(OC)cc2)cn2ccccc12`?
CSN deneddyl inh: 0.5; DNMT1 inh: -43.4; LMPTP block: 0.4; SUMO1 PPI mod: -5.3; STEP block: 3.0; Scp1 inh: 0.9

How did COc1ccc(C(CC(=O)N2CCCC2)c2c(OC)cc(OC)c3c(-c4ccccc4)cc(=O)oc23)cc1 (stereo not drawn) do in these assays?
CSN deneddyl inh: 36.3*; DNMT1 inh: 93.8*; LMPTP block: 15.1; SUMO1 PPI mod: 2.5; STEP block: 6.6; Scp1 inh: 66.9*; Scp-1 conf: 59.0*; MG interference: -8.7; Scp1 DSF: -21.3

Results for COc1ccc(-n2nc(C(=O)Nc3nc4ccc(OC)cc4s3)c3ccccc3c2=O)cc1 ?
CSN deneddyl inh: -12.1; DNMT1 inh: 25.1; LMPTP block: 5.4; SUMO1 PPI mod: -0.9; STEP block: 4.4; Scp1 inh: 67.8*; Scp-1 conf: -9.0; MG interference: -10.4

Results for O=C(O)/C=C/C(=O)Nc1ccc(NC(=O)c2ccccc2)c(Cl)c1 ?
CSN deneddyl inh: -11.3; DNMT1 inh: 1.0; LMPTP block: 1.5; SUMO1 PPI mod: 6.2; STEP block: 2.7; Scp1 inh: 72.9*; Scp-1 conf: 1.1; MG interference: -7.9

What do the screens show for `CS(=O)(=O)c1cccc(C(=O)Nc2ccc3c(c2)OCCCO3)c1`?
CSN deneddyl inh: 0.6; DNMT1 inh: 0.5; LMPTP block: -2.3; SUMO1 PPI mod: 1.4; STEP block: -3.6; Scp1 inh: 3.6

How did COc1ccc(C2=NOC(Cn3nc(-c4ccccc4)cc3C(=O)NCc3cccc(C(F)(F)F)c3)C2)cc1 (stereo not drawn) do in these assays?
CSN deneddyl inh: -4.4; DNMT1 inh: 2.0; LMPTP block: 4.4; SUMO1 PPI mod: 5.4; STEP block: 1.0; Scp1 inh: -10.3

How did COc1ccc(Cl)cc1S(=O)(=O)NCc1cccnc1 do in these assays?
CSN deneddyl inh: 3.4; DNMT1 inh: 0.1; LMPTP block: -0.3; SUMO1 PPI mod: 5.0; STEP block: 1.0; Scp1 inh: 59.6*; Scp-1 conf: -16.9; MG interference: -14.2

How did CC[n+]1c(C)n(C)c2cc(S(=O)(=O)N(C)C)ccc21 do in these assays?
CSN deneddyl inh: -3.7; DNMT1 inh: 9.6; LMPTP block: 0.9; SUMO1 PPI mod: 1.6; STEP block: 0.8; Scp1 inh: 22.6

What do the screens show for `O=C1c2ccccc2C(=O)N1c1nc2nccc(-c3ccccc3)n2n1`?
CSN deneddyl inh: -0.7; DNMT1 inh: 3.6; LMPTP block: -1.5; SUMO1 PPI mod: -1.6; STEP block: 23.6; Scp1 inh: 101.3*; Scp-1 conf: 21.1; MG interference: -19.9

How did CCc1ccc(OCc2cccc(C(=O)N/N=C\c3cnn(C)c3C)c2)cc1 do in these assays?
CSN deneddyl inh: 2.2; DNMT1 inh: 14.7; LMPTP block: 13.7; SUMO1 PPI mod: 6.7; STEP block: 4.5; Scp1 inh: 65.5*; Scp-1 conf: 78.2*; MG interference: -3.5; Scp1 DSF: -5.9

How did CC(C)NC(=O)N(C)C[C@H]1Oc2ccc(NC(=O)c3ccncc3)cc2C(=O)N([C@H](C)CO)C[C@@H]1C do in these assays?
CSN deneddyl inh: 0.0; DNMT1 inh: 6.5; LMPTP block: -0.3; SUMO1 PPI mod: -4.8; STEP block: 0.4; Scp1 inh: 73.4*; Scp-1 conf: 17.6; MG interference: -18.4

How did COc1cc(/C=C2\C(=N)N3N=C(S(C)(=O)=O)SC3=NC2=O)ccc1OS(=O)(=O)c1ccc(C)cc1 do in these assays?
CSN deneddyl inh: 5.0; DNMT1 inh: -0.5; LMPTP block: 1.4; SUMO1 PPI mod: 14.1; STEP block: 2.9; Scp1 inh: 68.8*; Scp-1 conf: 74.8*; MG interference: -15.8; Scp1 DSF: 11.7*

How did COc1ccc(-c2c(C)c3ccc(O)cc3oc2=O)cc1OC do in these assays?
CSN deneddyl inh: -1.3; DNMT1 inh: 5.7; LMPTP block: -2.0; SUMO1 PPI mod: -19.4; STEP block: -1.6; Scp1 inh: -9.1

What do the screens show for `O=C(Cc1c(Cl)cccc1Cl)OCC(=O)N1CCN(C(=O)c2ccco2)CC1`?
CSN deneddyl inh: -1.4; DNMT1 inh: 1.3; LMPTP block: 0.1; SUMO1 PPI mod: 0.5; STEP block: -1.0; Scp1 inh: -5.6

What do the screens show for `CCN(CC)S(=O)(=O)c1cccc(N=NC2=C(O)CCCC2=O)c1`?
CSN deneddyl inh: -1.7; DNMT1 inh: -5.5; LMPTP block: 0.9; SUMO1 PPI mod: -10.6; STEP block: 0.3; Scp1 inh: 1.7

Results for CC(=O)NS(=O)(=O)c1ccc(NC(=O)CN2C(=O)C3C4C=CC(C4)C3C2=O)cc1 (stereo not drawn) ?
CSN deneddyl inh: -5.8; DNMT1 inh: 4.4; LMPTP block: -2.4; SUMO1 PPI mod: 0.3; STEP block: -1.5; Scp1 inh: 3.8

Results for O=C1NN(c2ccc(F)cc2)C(=O)/C1=C\C=C\c1ccco1 ?
CSN deneddyl inh: -4.6; DNMT1 inh: 15.3; LMPTP block: 4.5; SUMO1 PPI mod: -19.0; STEP block: 7.1; Scp1 inh: 22.8

What do the screens show for `COc1ccc(CNC(=O)C(OC(=O)c2ccco2)c2ccccc2F)cc1` (stereo not drawn)?
CSN deneddyl inh: -4.5; DNMT1 inh: -0.5; LMPTP block: -1.0; SUMO1 PPI mod: 0.6; STEP block: 0.5; Scp1 inh: 56.9*; Scp-1 conf: -16.6; MG interference: -13.4

How did Cn1c(N)c(C(=O)COC(=O)/C=C/c2ccccc2F)c(=O)n(C)c1=O do in these assays?
CSN deneddyl inh: -2.0; DNMT1 inh: -4.2; LMPTP block: 0.5; SUMO1 PPI mod: -11.0; STEP block: -3.6; Scp1 inh: -15.3

How did O=C(COc1ccccc1Cl)NCc1ccco1 do in these assays?
CSN deneddyl inh: 1.4; DNMT1 inh: -1.8; LMPTP block: -2.0; SUMO1 PPI mod: -1.7; STEP block: -2.1; Scp1 inh: -7.6
